ChEMBL document CHEMBL4024765 (J Med Chem, 2017)
Converted amounts (≈) assume the structure as drawn.

Key:
Plasmodium falciparum [1] = assay: Increase in hemoglobin levels in chloroquine-sensitive synchronized ring stage of Plasmodium falciparum NF54 after 32 hrs by flow cytometric analysis; type: functional
In short: (§1)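 Sorbitol-synchronized (5%) ring-stage cultures exposed to compound at multiples of IC50 for 32 h; trophozoites freed with 0.05% saponin, PBS-washed, counted by hemocytometer and flow cytometry. Hypotonic lysis/sonication, then sequential SDS/pyridine fractionation into hemoglobin, free heme and hemozoin (SDS/NaOH) fractions; each measured by UV-vis as Fe(III) heme-pyridine complex.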

Plasmodium falciparum [2] = assay: Increase in free heme levels in chloroquine-sensitive synchronized ring stage of Plasmodium falciparum NF54 after 32 hrs by flow cytometric analysis; type: functional; in short: as §1
Plasmodium falciparum [3] = assay: Decrease in hemozoine formation in chloroquine-sensitive synchronized ring stage of Plasmodium falciparum NF54 after 32 hrs by flow cytometric analysis; type: functional; in short: as §1
Plasmodium falciparum [4] = assay: Resistance index, ratio of IC50 for chloroquine-resistant synchronized trophozoite stage of Plasmodium falciparum Dd2 to IC50 for chloroquine-sensitive synchronized trophozoite stage of Plasmodium falciparum NF54; type: functional
[5] = Kinetic solubility of compound in simulating fasting state biorelevant media at pH 6.5 after 2 hrs by shake flask method; type: physicochemical; conditions: fasted-state simulating biorelevant medium, read-out: Kinetic_solubility
[6] = n-Octanol-buffer distribution coefficient, log D of the compound at pH 5 incubated for 4 hrs by UV-vis based shake flask method; type: physicochemical
[7] = n-Octanol-buffer distribution coefficient, log D of the compound at pH 7.4 […] by HPLC based shake flask method; type: physicochemical
Plasmodium falciparum [8] = assay: Antiplasmodial activity against chloroquine-sensitive synchronized trophozoite stage of Plasmodium falciparum NF54 after 48 hrs by NBT dye based LDH assay; type: functional; conditions: NF54, 48 h
Plasmodium falciparum [9] = assay: Antiplasmodial activity against chloroquine-resistant synchronized trophozoite stage of Plasmodium falciparum Dd2 after 48 hrs by NBT dye based LDH assay; type: functional; conditions: Dd2, 48 h
Plasmodium falciparum [10] = assay: Antiplasmodial activity against chloroquine-resistant synchronized trophozoite stage of Plasmodium falciparum 7G8 after 48 hrs by NBT dye based LDH assay; type: functional; conditions: 7G8, 48 h
CHO = assay: Cytotoxicity against CHO cells by MTT assay; type: cell-based; conditions: Cricetulus griseus
In short: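 MTT assay on CHO cells. DMSO stock diluted in complete medium; 10-fold serial dilutions, 6 concentrations from 100 to 0.001 μg/mL; emetine reference; triplicate on each occasion. IC50 from non-linear fit of full dose-response curves.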

Plasmodium falciparum [11] = assay: Resistance index, ratio of IC50 for chloroquine-resistant synchronized trophozoite stage of Plasmodium falciparum 7G8 to IC50 for chloroquine-sensitive synchronized trophozoite stage of Plasmodium falciparum NF54; type: functional
[12] = Selectivity index, ratio of IC50 for CHO cells to IC50 for chloroquine-sensitive synchronized trophozoite stage of Plasmodium falciparum NF54; type: toxicity; conditions: hamster; read-out: Ratio IC50
Plasmodium berghei = assay: Antimalarial activity against chloroquine-sensitive Plasmodium berghei ANKA infected in C57BL/6 mouse assessed as supression of parasitemia at 30 mg/kg, po administered for 4 consecutive days starting at 2 hrs post infection by peter's test relative to control; type: functional
In short: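 P. berghei ANKA passaged in C57BL/6 donor; test mice infected ip with 200 μL of 1 × 10⁷ parasitized erythrocytes in PBS. Oral dosing 30 mg/kg at 2 h post-infection, then daily D0–D3; PBS-dosed controls. Parasitemia read on D4 from Giemsa-stained, methanol-fixed tail thin films; suppression relative to control.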

[13] = Half life in BALB/c mouse liver microsomes at 1 uM in presence of NADPH by LC-MS/MS analysis; type: ADME, microsome
In short: (§2)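 Compound at 1 μM with 0.35 mg/ml male BALB/c mouse liver microsomes, 1 mM NADPH, 100 mM phosphate pH 7.4, 37 °C, 30 min; triplicate. Stopped by ice-cold acetonitrile with carbamazepine internal standard; parent loss by LC-MS/MS (ESI positive, MRM) as % remaining; scan data screened for putative metabolite fragments.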

[14] = Intrinsic clearance in BALB/c mouse liver microsomes at 1 uM in presence of NADPH by LC-MS/MS analysis; type: ADME, microsome; conditions: read-out: CLH; in short: as §2
[15] = Metabolic stability in BALB/c mouse liver microsomes assessed as parent compound remaining at 1 uM after 30 mins in presence of NADPH by LC-MS/MS analysis; type: ADME, microsome; conditions: read-out: Stability; in short: as §2
[16] = Inhibition of beta hematin formation by detergent based assay
In short: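 β-hematin formation from hematin in 1 M acetate buffer pH 4.9 with NP40 detergent, compound serially diluted from 20 mM DMSO stock; ~5 h at 37 °C. Free heme complexed with pyridine/acetone/HEPES pH 7.4 solution, absorbance at 405 nm; IC50 from dose-response curves.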

Liver [17] = assay: Drug metabolism in BALB/c mouse liver microsomes assessed as N-dealkylation on tertiary amine at 1 uM in presence of NADPH by mass spectrometric analysis; type: ADME, microsome; in short: as §2
Liver [18] = assay: Drug metabolism in BALB/c mouse liver microsomes assessed as oxidation of quinoline core or pyridyl ring at 1 uM in presence of NADPH by mass spectrometric analysis; type: ADME, microsome; in short: as §2
Liver [19] = assay: Drug metabolism in BALB/c mouse liver microsomes assessed as N-dealkylation with oxidative deamination at 1 uM in presence of NADPH by mass spectrometric analysis; type: ADME, microsome; in short: as §2
Liver [20] = assay: Drug metabolism in BALB/c mouse liver microsomes assessed as aldehyde reduction at 1 uM in presence of NADPH by mass spectrometric analysis; type: ADME, microsome; in short: as §2
Liver [21] = assay: Drug metabolism in BALB/c mouse liver microsomes assessed as oxidation of aldehyde to carboxylic acid at 1 uM in presence of NADPH by mass spectrometric analysis; type: ADME, microsome; in short: as §2
[22] = target: Voltage-gated inwardly rectifying potassium channel KCNH2 (Homo sapiens, UniProt Q12809); assay: Inhibition of human ERG expressed in CHO cells by automated patch clamp method; type: cell-based
Voltage-gated inwardly rectifying potassium channel KCNH2, sequence (Q12809 whole entry): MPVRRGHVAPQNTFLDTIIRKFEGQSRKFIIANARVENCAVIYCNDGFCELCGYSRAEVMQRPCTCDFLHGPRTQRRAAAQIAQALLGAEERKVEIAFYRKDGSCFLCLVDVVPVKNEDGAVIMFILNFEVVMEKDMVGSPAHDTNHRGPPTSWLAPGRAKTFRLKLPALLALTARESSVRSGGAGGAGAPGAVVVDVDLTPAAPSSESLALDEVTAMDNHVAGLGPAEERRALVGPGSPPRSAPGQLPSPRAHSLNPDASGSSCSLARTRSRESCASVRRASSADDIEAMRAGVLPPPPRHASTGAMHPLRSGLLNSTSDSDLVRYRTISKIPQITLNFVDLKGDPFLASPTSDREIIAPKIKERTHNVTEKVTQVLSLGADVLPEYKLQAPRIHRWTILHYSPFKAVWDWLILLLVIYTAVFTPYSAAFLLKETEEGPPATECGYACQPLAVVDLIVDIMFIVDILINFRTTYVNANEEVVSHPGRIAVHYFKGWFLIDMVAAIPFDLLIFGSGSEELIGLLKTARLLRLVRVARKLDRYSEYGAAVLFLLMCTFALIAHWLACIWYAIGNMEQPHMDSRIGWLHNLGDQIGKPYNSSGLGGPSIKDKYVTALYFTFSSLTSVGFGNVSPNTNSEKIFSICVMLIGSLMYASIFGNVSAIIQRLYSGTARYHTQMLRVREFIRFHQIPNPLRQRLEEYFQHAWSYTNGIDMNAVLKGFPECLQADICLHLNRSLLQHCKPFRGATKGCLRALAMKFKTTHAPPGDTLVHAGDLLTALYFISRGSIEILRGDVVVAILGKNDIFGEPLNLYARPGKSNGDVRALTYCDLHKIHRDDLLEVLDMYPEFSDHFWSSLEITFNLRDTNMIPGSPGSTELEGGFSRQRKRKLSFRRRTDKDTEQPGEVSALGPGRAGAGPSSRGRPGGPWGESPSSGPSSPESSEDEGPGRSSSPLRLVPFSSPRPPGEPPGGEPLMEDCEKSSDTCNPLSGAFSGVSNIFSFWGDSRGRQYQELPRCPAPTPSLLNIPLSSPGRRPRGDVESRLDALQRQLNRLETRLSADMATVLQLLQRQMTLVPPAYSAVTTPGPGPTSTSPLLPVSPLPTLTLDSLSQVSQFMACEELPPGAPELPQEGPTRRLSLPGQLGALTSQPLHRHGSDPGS

Row | SMILES | Activity (Plasmodium falciparum [1]) | Activity (Plasmodium falciparum [2]) | Activity (Plasmodium falciparum [3]) | Ratio IC50 (Plasmodium falciparum [4]) | solubility kinetic at 2 h [5] [µM] | logD at 4 h [6] | logD [7] | IC50 (Plasmodium falciparum [8]) [µM] | IC50 (Plasmodium falciparum [9]) [µM] | IC50 (Plasmodium falciparum [10]) [µM] | IC50 (CHO) [µM] | Ratio IC50 (Plasmodium falciparum [11]) | selectivity ratio [12] | Activity (Plasmodium berghei) [%] | half-life at 1 µM [13] [min] | CLint scaled at 1 µM [14] [mL/min/kg] | remaining at 0.5 h, 1 µM [15] [%] | IC50 [16] [µM] | Drug metabolism (Liver [17]) | Drug metabolism (Liver [18]) | also measured
1 | CN(Cc1ccccc1)Cc1cccc(CNc2ccnc3cc(Cl)ccc23)c1 [listing 1 of 2 here] | Dose-dependent effect | Dose-dependent effect | Dose-dependent effect |  |  |  |  |  |  |  |  |  |  |  |  |  |  |  |  |  | 
2 | CN(Cc1ccc(CNc2ccnc3cc(Cl)ccc23)cc1)Cc1ccccn1 | Dose-dependent effect | Dose-dependent effect | Dose-dependent effect | 3.9 | 197 (≈ 79.2 µg/mL) | 0.84 | 2.85 | 0.0385 | 0.151 | 0.114 | 15.7 | 3 | 408 | 91.4 | 5.35 | 1250 | 2.08 | 17.2 | Metabolite_Detected | Metabolite_Detected | Drug metabolism (Liver [19]): Metabolite_Detected; Drug metabolism (Liver [20]): Metabolite_Detected; Drug metabolism (Liver [21]): Metabolite_Detected
3 | CN(Cc1ccccn1)Cc1ccccc1CNc1ccnc2cc(C#N)ccc12 | Dose-dependent effect | Dose-dependent effect | Dose-dependent effect | 1.3 | 172 (≈ 67.8 µg/mL) | 0.81 | 3.8 | 0.127 | 0.162 | 0.307 | 27.6 | 2.4 | 218 | 47.1 | 5.35 | 1250 | 2.08 | 16.6 | Metabolite_Detected | Metabolite_Detected | Drug metabolism (Liver [19]): Metabolite_Detected; Drug metabolism (Liver [20]): Metabolite_Detected; Drug metabolism (Liver [21]): Metabolite_Detected
4 | CN(Cc1ccccn1)Cc1ccccc1CNc1ccnc2cc(Cl)ccc12 | Dose-dependent effect | Dose-dependent effect | Dose-dependent effect | 2.5 | 165 (≈ 66.4 µg/mL) | 0.9 | 3.79 | 0.0544 | 0.137 | 0.184 | 40.2 | 3.4 | 740 | 82.4 | 5.49 | 1220 | 2.32 | 17.9 | Metabolite_Detected | Metabolite_Detected | Drug metabolism (Liver [19]): Metabolite_Detected; Drug metabolism (Liver [20]): Metabolite_Detected; Drug metabolism (Liver [21]): Metabolite_Detected; IC50 [22]: 0.87 µM
5 | CN(Cc1ccccc1)Cc1cccc(CNc2ccnc3cc(Cl)ccc23)c1.Cl |  |  |  | 3.1 | 51.8 | 1.33 | 3.56 | 0.0144 | 0.0445 | 0.0696 | 9.5 | 4.8 | 660 | 97.5 | 6.15 | 1110 | 3.57 | 13.4 | Metabolite_Detected | Metabolite_Detected | Drug metabolism (Liver [19]): Metabolite_Detected; Drug metabolism (Liver [20]): Metabolite_Detected; Drug metabolism (Liver [21]): Metabolite_Detected
6 | CCN(CC)CCCC(C)Nc1ccnc2cc(Cl)ccc12 (centres undefined) [CHLOROQUINE] |  |  |  |  |  |  |  |  |  |  |  |  |  | 91.2 |  |  |  |  |  |  | 
7 | CCN(CC)CCCC(C)Nc1ccnc2cc(Cl)ccc12 (centres undefined) [CHLOROQUINE PHOSPHATE] |  |  |  |  |  |  |  |  |  |  |  |  |  |  |  |  |  | 26.1 |  |  | 
8 | CCN(CC)CCCC(C)Nc1ccnc2cc(Cl)ccc12 (centres undefined) | Dose-dependent effect | Dose-dependent effect | Dose-dependent effect |  |  |  |  |  |  |  |  |  |  |  |  |  |  |  |  |  | 
9 | Cc1ncc2n1-c1ccc(Cl)cc1C(c1ccccc1F)=NC2 [MIDAZOLAM] |  |  |  |  |  |  |  |  |  |  |  |  |  |  | 4.74 | 1420 | 1.33 |  |  |  | 
10 | CN(Cc1ccc(CNc2ccnc3cc(C#N)ccc23)cc1)Cc1ccccn1 | Dose-dependent effect | Dose-dependent effect | Dose-dependent effect | 1.9 | 144 (≈ 56.5 µg/mL) | 1 | 2.84 | 0.0764 | 0.145 | 0.134 | 11.2 | 1.8 | 146 | 98 | 6.22 | 1100 | 3.63 | 24.8 | Metabolite_Detected | Metabolite_Detected | Drug metabolism (Liver [19]): Metabolite_Detected; Drug metabolism (Liver [20]): Metabolite_Detected; Drug metabolism (Liver [21]): Metabolite_Detected
11 | COC(=O)[C@H]1[C@H]2C[C@@H]3c4[nH]c5cc(OC)ccc5c4CCN3C[C@H]2C[C@@H](OC(=O)c2cc(OC)c(OC)c(OC)c2)[C@@H]1OC [RESERPINE] |  |  |  |  | < 5 |  |  |  |  |  |  |  |  |  |  |  |  |  |  |  | 
12 | CN(Cc1ccccc1)Cc1cccc(CNc2ccnc3cc(Cl)ccc23)c1 [listing 2 of 2 here] |  |  |  |  |  |  |  |  |  |  |  |  |  | 99.9 |  |  |  |  |  |  | 
13 | C[C@H]1[C@H](OC(=O)CCC(=O)O)O[C@@H]2O[C@@]3(C)CC[C@H]4[C@H](C)CC[C@@H]1[C@@]24OO3 [ARTESUNATE] |  |  |  | 2.6 |  |  |  | 0.0056 | 0.0143 | 0.0077 |  | 1.4 |  |  |  |  |  |  |  |  | 
14 | CN(Cc1cccc(CNc2ccnc3cc(Cl)ccc23)c1)Cc1ccccn1 | Dose-dependent effect | Dose-dependent effect | Dose-dependent effect | 4.1 | 59.8 (≈ 24.1 µg/mL) | 0.82 | 2.47 | 0.0301 | 0.124 | 0.0838 | 8.3 | 2.8 | 275 | 97.8 | 5.89 | 1140 | 2.96 | 20.8 | Metabolite_Detected | Metabolite_Detected | Drug metabolism (Liver [19]): Metabolite_Detected; Drug metabolism (Liver [20]): Metabolite_Detected; Drug metabolism (Liver [21]): Metabolite_Detected
